LYPLA2 inh = blocks human lysophospholipase 2, a PME1 counter-screen | O95372 | recombinant LYPLA2, FP-Rh probe fluorescence polarization | inhibition, % at 5.9 µM | 0.38% of 320,000 active;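 active means inhibition above the screen-wide mean plus 3 SD, limit set per campaign, cut at about 26% in these data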;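 further: 0% = LYPLA2 with DMSO and 100% = wells lacking LYPLA2 enzyme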
Fam108B counter = blocks mouse Fam108B hydrolase in RBBP9 counter-screen; recombinant Fam108B, FP-Rh probe fluorescence polarization; inhibition, % at 9.51 µM; 0.33% of 300,000 active;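 active means inhibition above the screen mean inhibition plus 3 SD, computed separately per campaign, cut at about 18% in these data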;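 further: inhibitors lower polarization as less probe binds the enzyme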
RBBP9 inhibitor = blocks human serine hydrolase RBBP9; recombinant RBBP9, FP-Rh probe fluorescence polarization; inhibition, % at 7.94 µM; O75884; 0.2% of 220,000 active;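 active means inhibition above the campaign mean of all tested compounds plus 3 SD, cut at about 14% in these data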;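 further: plate controls were DMSO wells with RBBP9 for no effect and wells lacking RBBP9 protein for full effect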
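Assay system: recombinant human RBBP9; Reagent: Serine-hydrolase probe FP-Rh, 375 nM pre-mixing; Doses: 7.94 µM single dose, 0.794% DMSO; Incubation: 30 min then 45 min, 25 °C; Detection: fluorescence polarization (mP), excitation 525 nm, emission 598 nm; Evaluation: percent inhibition from mP, scaled between DMSO and no-protein wells.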
LYPLA1 inh = counter-screen for PME1 inhibitors: inhibitors of human LYPLA1. recombinant LYPLA1, FP-Rh probe fluorescence polarization. O75608. 0.16% of 320,000 active. inhibition, % at 5.9 µM;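 active means inhibition above the mean of all tested compounds plus 3 SD, set per campaign, cut at about 14% in these data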;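 further: inhibitors block serine hydrolase probe labeling of LYPLA1 so polarization falls; 0% = enzyme with DMSO and 100% = wells lacking LYPLA1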
Target sequence (O75608 whole entry, looked up): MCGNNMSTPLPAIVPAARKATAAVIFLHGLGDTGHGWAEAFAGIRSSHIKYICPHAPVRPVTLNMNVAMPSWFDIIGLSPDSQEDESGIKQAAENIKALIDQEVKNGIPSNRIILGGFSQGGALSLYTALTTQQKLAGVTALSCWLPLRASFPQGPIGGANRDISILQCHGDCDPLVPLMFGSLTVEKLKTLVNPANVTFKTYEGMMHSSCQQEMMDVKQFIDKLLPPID
PME-1 inh = blocks human protein phosphatase methylesterase 1; recombinant PME-1, FP-Rh probe fluorescence polarization; inhibition, % at 5.9 µM; 0.53% of 320,000 active; Q9Y570;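 active means inhibition above the campaign mean of all compounds plus 3 SD, cut at about 26% in these data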;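 further: competitive labeling of PME-1 active site by serine hydrolase directed probe; 0% = PME-1 with DMSO and 100% = wells lacking PME-1 enzyme; inhibitors block probe labeling so polarization falls and inhibition rises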
Target sequence (Q9Y570 whole entry, looked up): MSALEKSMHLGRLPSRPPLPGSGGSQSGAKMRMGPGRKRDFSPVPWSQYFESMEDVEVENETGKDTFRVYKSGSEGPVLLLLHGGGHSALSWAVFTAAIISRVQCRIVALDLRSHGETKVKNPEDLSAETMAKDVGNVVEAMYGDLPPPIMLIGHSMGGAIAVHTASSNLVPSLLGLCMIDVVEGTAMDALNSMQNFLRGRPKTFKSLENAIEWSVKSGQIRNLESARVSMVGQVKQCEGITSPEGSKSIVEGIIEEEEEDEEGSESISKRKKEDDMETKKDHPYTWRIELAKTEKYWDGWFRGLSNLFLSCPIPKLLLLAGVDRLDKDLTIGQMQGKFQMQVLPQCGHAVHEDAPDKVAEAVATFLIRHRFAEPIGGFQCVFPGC
Fam108b inh conf = confirmation of mouse Fam108b serine hydrolase inhibitors. shares compounds with Fam108B counter. recombinant Fam108b, FP-Rh probe fluorescence polarization. inhibition, % at 9.51 µM. 44% of 930 active. AID 1978;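 active means inhibition above a limit from the primary screen, the mean over all compounds plus 3 SD, cut at about 19% in these data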;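 further: 0% = median of active Fam108b wells and 100% = catalytically dead S170A mutant; inhibitors free the probe so polarization falls as inhibition rises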
Fam108b ABPP HTS = mouse ABHD17B inhibition; shares compounds with Fam108B counter; inhibition, % at 20 µM; recombinant Fam108b, gel-based ABPP, fluorophosphonate probe; 44% of 260 active; in the data active means inhibition above about 40%
Active calls of the source: *. The list is not random: actives were taken first. Their share in the collection is about 0.99%.

For Oc1nc(Nc2cccc(Cl)c2)sc1/C=C1\C=Nc2ccccc21 the results were LYPLA2 inh -11.4, Fam108B counter 33.9*, RBBP9 inhibitor 1.4, LYPLA1 inh -3.2, PME-1 inh 49.2*, Fam108b inh conf 33.0* and Fam108b ABPP HTS 95.0*.
For Cc1ccc(NC(=O)CN2CCN(c3ccccn3)CC2)cc1S(=O)(=O)N(C)C the results were LYPLA2 inh 4.6, Fam108B counter 0.0, RBBP9 inhibitor 9.0, LYPLA1 inh 1.1 and PME-1 inh 15.3.
`COc1cccc(OCc2cc(C(=O)N3CCN(c4ccccc4OC)CC3)no2)c1` gave LYPLA2 inh 11.0, Fam108B counter -0.8, LYPLA1 inh 4.7 and PME-1 inh -1.0.
For COc1ccc(CNC(=O)c2ccc3nccnc3c2)cc1 the results were LYPLA2 inh 8.5, Fam108B counter 19.0*, RBBP9 inhibitor -8.8, LYPLA1 inh 4.5, PME-1 inh -0.6 and Fam108b inh conf 5.1.
`CSC1=NSC2=NC(=O)/C(=C/c3coc4ccccc4c3=O)C(=N)N12` gave LYPLA2 inh -9.0, Fam108B counter 40.6*, RBBP9 inhibitor -6.9, LYPLA1 inh -8.2, PME-1 inh 12.5, Fam108b inh conf 52.0* and Fam108b ABPP HTS 0.0.
Screening Cc1cc([N+](=O)[O-])cc(/C=N/n2c(C)nc3ccccc3c2=O)c1O returned LYPLA2 inh -0.8, Fam108B counter -2.2, RBBP9 inhibitor -4.2, LYPLA1 inh 3.0 and PME-1 inh -6.2.
For CCCCS(=O)(=O)N1CCN(S(=O)(=O)c2ccc(Cl)s2)CC1 the results were LYPLA2 inh -4.7, Fam108B counter -0.9, LYPLA1 inh -2.4 and PME-1 inh 0.8.
For COc1ccccc1N1CCN(C(=O)c2cc3c(s2)CCC3)CC1 the results were LYPLA2 inh -0.2, Fam108B counter -0.1, RBBP9 inhibitor 2.6, LYPLA1 inh -2.8 and PME-1 inh 2.0.
Screening CC(C)CNC(=O)/C=C/c1cccs1 returned LYPLA2 inh 0.5, Fam108B counter 3.6, RBBP9 inhibitor 2.1, LYPLA1 inh 0.5 and PME-1 inh -1.1.
Screening O=C(N=Nc1c(O)[nH]c2ccccc12)c1cccc(S(=O)(=O)N2CCCCC2)c1 returned LYPLA2 inh -7.9, Fam108B counter 0.3, RBBP9 inhibitor -4.0, LYPLA1 inh -4.2 and PME-1 inh 4.4.
Screening Cc1ccc(-c2ccc(C#N)c(=O)n2CC(=O)N(C)C)cc1 returned LYPLA2 inh 8.2, Fam108B counter 0.5, LYPLA1 inh 0.7 and PME-1 inh -5.8.
Screening COc1ccc(OC)c(Nc2nc(-c3sc(NC(=O)c4ccccc4)nc3C)cs2)c1 returned LYPLA2 inh -7.8, Fam108B counter 18.6*, RBBP9 inhibitor 2.7, LYPLA1 inh -15.1, PME-1 inh 20.9 and Fam108b inh conf 15.9.
`Cc1ccc(NC(=O)CN2C(=O)N/C(=C/c3cc(C)n(-c4ccc(C(=O)O)cc4)c3C)C2=O)cc1` gave RBBP9 inhibitor 2.4.
For Cc1ccc(N2CCN(CCCN3C(=O)C4CCCN4C3=O)CC2)cc1 (stereo not drawn) the results were LYPLA2 inh 6.5, Fam108B counter 3.0, RBBP9 inhibitor -6.6, LYPLA1 inh 5.5 and PME-1 inh 9.2.
`Cc1ccc(NC(=O)/C(C#N)=C(\N)C(Cl)(Cl)Cl)nc1` gave LYPLA2 inh 4.5, Fam108B counter 20.6*, RBBP9 inhibitor -7.9, LYPLA1 inh 3.3, PME-1 inh -0.3 and Fam108b inh conf 23.0*.
`CCOC(=O)c1c(NC(=O)C2=COCCO2)sc2c1CCN(C(=O)OC)C2` gave LYPLA2 inh 5.4, Fam108B counter -3.1, LYPLA1 inh -0.3 and PME-1 inh 0.6.
For Cc1c(O)ccc(C=NNc2nc(-c3cccnc3)nc3ccccc23)c1O the results were Fam108b ABPP HTS 60.0*.
O=c1oc2c(O)c(O)cc3c(=O)oc4c(O)c(O)cc1c4c23 was read as LYPLA2 inh -1.2, Fam108B counter 54.7*, RBBP9 inhibitor -6.2, LYPLA1 inh -11.2, PME-1 inh -19.8, Fam108b inh conf 42.1* and Fam108b ABPP HTS 0.0.
N#C/C(=C\c1coc2ccc(O)cc2c1=O)C(=O)Nc1nc2ccccc2s1 was read as LYPLA2 inh -10.7, Fam108B counter 44.1*, RBBP9 inhibitor 3.4, LYPLA1 inh -15.8, PME-1 inh -11.7 and Fam108b inh conf -38.9.
`O=[N+]([O-])c1cc(Br)c(O)c(/C=N/Nc2nnnn2-c2cccc3ccccc23)c1` gave LYPLA2 inh 15.6, Fam108B counter 39.8*, RBBP9 inhibitor -1.6, LYPLA1 inh 5.3, PME-1 inh 48.7* and Fam108b inh conf 53.6*.
`Cc1nnc(NC(=O)c2ccc(F)c(S(=O)(=O)N3CCCCC3)c2)s1` gave LYPLA2 inh -2.0, Fam108B counter -2.6, LYPLA1 inh -1.3 and PME-1 inh 3.1.
`O=C(O)CCNc1ccc(NCCC(=O)O)c2c1C(=O)c1ccccc1C2=O` gave LYPLA2 inh 24.4, Fam108B counter 35.6*, LYPLA1 inh 8.9, PME-1 inh 26.5* and Fam108b inh conf 26.0*.
Screening COc1ccc(/C=N/N2CCN(C3c4ccccc4-c4ccccc43)CC2)cc1O returned LYPLA2 inh 6.1, Fam108B counter 5.0, RBBP9 inhibitor -9.1, LYPLA1 inh 0.9 and PME-1 inh 12.5.
COc1cccc(NC(=O)N2CCC(NC(=O)c3ccco3)CC2)c1 was read as LYPLA2 inh 5.8, Fam108B counter 0.9, LYPLA1 inh 2.4 and PME-1 inh -0.8.
For CN1CCN(CCCC(=O)c2ccc(C3CCCC3)cc2)CC1 the results were LYPLA2 inh 3.2, Fam108B counter -1.4, RBBP9 inhibitor -2.9, LYPLA1 inh 0.5 and PME-1 inh 3.1.
Cc1ccc(Nc2nc(-c3sc(NC(=O)c4ccc([N+](=O)[O-])cc4)nc3C)cs2)cc1 was read as LYPLA2 inh -12.9, Fam108B counter 22.3*, RBBP9 inhibitor -0.5, LYPLA1 inh -23.9, PME-1 inh 10.6 and Fam108b inh conf 8.4.
Screening CCOc1ccccc1Nc1nc(-c2sc(NC(=O)c3ccc([N+](=O)[O-])cc3)nc2C)cs1 returned LYPLA2 inh -15.7, Fam108B counter 22.1*, RBBP9 inhibitor -4.3, LYPLA1 inh -20.7, PME-1 inh 19.2 and Fam108b inh conf 24.5*.
For O=C1Nc2ccc(Br)cc2C12NNc1ccccc1O2 (stereo not drawn) the results were LYPLA2 inh -10.5, Fam108B counter 21.0*, RBBP9 inhibitor 5.6, LYPLA1 inh -4.4, PME-1 inh 37.8* and Fam108b inh conf 11.5.
Screening Oc1oc(-c2ccccc2Br)nc1C=Nc1ccccn1 returned Fam108b ABPP HTS 90.0*.

Source: PubChem BioAssay (The Scripps Research Institute Molecular Screening Center)
